Measured values of several laboratories.
Each line is one published result; the experiments were not run side by side.
Target: SRSF protein kinase 2 (SRPK2, Homo sapiens, UniProt P78362)

CN(CCCC(F)(F)F)c1nccc(-c2cnn3ncccc23)n1 — remaining binding (binding; 1 µM): 100%
C=CC(=O)N1CCC(C(=O)NCC(=O)N2CCN(c3nc(-c4cnc(N)nc4C(F)F)nc(N4CCOCC4)n3)CC2)CC1 — remaining binding (binding; competition with immobilised ligand; 1 µM): 100%
COc1cnc(Nc2cccc(S(N)(=O)=O)c2)nc1N1CCN(c2ccccc2)C(=O)C1 — remaining binding (binding; competition with immobilised ligand; 1 µM): 89%
O=C(c1ccc(Nc2ncc(Cl)c(-c3cc4ccccc4s3)n2)cc1)N1CCC(N2CCCC2)CC1 — remaining binding (binding; competition with immobilised ligand; 1 µM): 99%
CN(C)C(=O)Cn1cc(-c2nc(C3(c4ccc(-c5cnc(N)nc5)cc4)CC3)no2)cn1 — remaining binding (cell-free assay; competition with immobilised ligand; 1 µM): 91%
O=C(c1ccc(Nc2ncc(Cl)c(-c3ccc(Cl)s3)n2)cc1)N1CCC(N2CCCC2)CC1 — remaining binding (binding; competition with immobilised ligand; 1 µM): 89%
CC1CCCN1c1nccc(-c2cnn3ncccc23)n1 (stereo not drawn) — remaining binding (binding; 1 µM): 100%
CC1=C(C#N)C(c2ccc3c(c2)c(NC(=O)c2ccccc2C)nn3C)C(C#N)=C(C)N1 — remaining binding (cell-free assay; competition with immobilised ligand; 1 µM): 88%
O=C(NCC1CCOCC1)c1n[nH]cc1NC(=O)c1c(F)cccc1F — remaining binding (binding; competition with immobilised ligand; 1 µM): 84%
CS(=O)(=O)N1CCCC(NC(=O)[C@H](CCC2CCCCC2)NC(=O)c2ccc(CNC(=O)c3cnc4ccccn34)cc2)C1 (stereo partly drawn) — remaining binding (cell-free assay; competition with immobilised ligand; 0.1 µM): 83%
Cc1cnc(Nc2ccc(C(=O)N3CCC(N4CCCC4)CC3)cc2)nc1-c1cc2ccccc2s1 — remaining binding (binding; competition with immobilised ligand; 1 µM): 100%
Cc1nc(N2CC[C@@H](O)C2)ncc1-c1cc(C(F)(F)F)cc2[nH]ncc12 — remaining binding (binding; competition with immobilised ligand; 1 µM): 100%
Nc1ncc2c(n1)-c1c([nH]c3ccc(C#CC4CC4)cc13)CCCC2 — remaining binding (binding; competition with immobilised ligand; 1 µM): 82%
F[C@@H]1CCN(c2nccc(-c3cnn4ncccc34)n2)C1 — remaining binding (binding; 1 µM): 80%
CCN1CCN(Cc2ccc(C(=O)Nc3ccc(C)c(Oc4ccc5c(c4)CC(=O)N5)c3)cc2C(F)(F)F)CC1 — remaining binding (binding; competition with immobilised ligand; 1 µM): 100%
N[C@@H]1CCN(c2nccc(-c3cnn4ncccc34)n2)C1 — remaining binding (binding; 1 µM): 100%
O=C(N1CCS(=O)(=O)CC1)N1C[C@H](c2ccc(OC(F)(F)F)cc2)C[C@H](c2nc(C3CC3)no2)C1 — remaining binding (cell-free assay; competition with immobilised ligand; 1 µM): 100%
CN(C)c1nccc(-c2cnc3ncccn23)n1 — remaining binding (binding; 1 µM): 100%
Cc1nc(Cc2cccc(C(F)(F)F)c2)sc1-c1ccc(C(N)=O)nc1 — remaining binding (cell-free assay; competition with immobilised ligand; 1 µM): 100%
C[C@H]1CCN(c2nccc(-c3cnn4ncccc34)n2)C1 — remaining binding (binding; 1 µM): 93%
c1cncc(-c2cccc(Nc3nccc(NC4CCCCC4)n3)c2)c1 — remaining binding (binding; competition with immobilised ligand; 10 µM): 100%
